# Read-outs that look alike come from different tables or passages of the source.
# Tests used:
# β-hematin formation = experiment: β-Hematin formation assay; format: biochemical; conditions: 100 μM; for %Inhibition of β-hematin formation: average of two separate experiments
# Outline: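 Compound added with water, acetone and Nonidet P-40, then hematin-DMSO suspension; incubated 6 h at 37 °C with shaking. β-Hematin measured by pyridine ferrochrome method: 5% v/v final pyridine (from water/20% acetone/HEPES/50% pyridine solution), 10 min under the same conditions, absorbance at 405 nm. Chloroquine and 8-hydroxyquinoline run as references.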
# [1] = test system: P. falciparum 3D7 (chloroquine-sensitive); experiment: SYBR green I-based parasite viability assay, 3D7 strain; format: cell-based; conditions: Plasmodium falciparum, 3D7, 72 h
# Outline: (§1)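 Parasites grown in human A+ erythrocytes in RPMI 1640 (25 mM HEPES pH 7.4, 26 mM NaHCO3, 2% dextrose, hypoxanthine, gentamycin, 0.5% Albumax II), 37 °C, 5% CO2. Compound DMSO dilutions (<0.125% DMSO) at 1% parasitemia, 2% hematocrit; chloroquine baseline. After 72 h: frozen at −80 °C, thawed, lysed with saponin/Triton/EDTA buffer containing 0.01% SYBR Green I, 30 min dark at 37 °C; fluorescence read at 485/530 nm. EC50 from 3 experiments × 3 replicates (±SD).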
# [2] = test system: P. falciparum Dd2 (chloroquine-resistant); experiment: SYBR green I-based parasite viability assay, Dd2 strain; format: cell-based, Plasmodium falciparum; conditions: for EC50: Plasmodium falciparum, DD2, 72 h
# Outline: as §1
# [3] = test system: HepG2 human hepatocyte cells; experiment: MTS cytotoxicity assay; format: cell-based; conditions: for EC50: Homo sapiens
# Outline: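 HepG2 seeded at 2500 cells/well in 384-well plates with compound dilutions, 48 h at 37 °C, 5% CO2. MTS reagent added for a further 3 h; absorbance read at 490 nm. EC50 from 3 independent experiments, each in triplicate (±SD).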
# [4] = test system: P. falciparum HB3 (chloroquine-sensitive); experiment: Image-based merozoite egress and invasion assay; format: cell-based, Plasmodium falciparum; conditions: for parasite phenotype in sample micrographs: 1 μM at 42 hpi for 24 h (Fig. 4 legend); for effect on merozoite egress and invasion: exposed at 42 hpi (schizont stage) for 24 h, 10 μM per method
# Outline: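 Sorbitol-synchronized HB3 at 1.5% hematocrit and 5% parasitemia, exposed at 42 hpi for 24 h alongside GlcNAc, E-64 and artemisinin references. Stained with WGA-Alexa Fluor 488 and Mitotracker Red CMXRos (1 nM each, 37 °C, 20 min), then fixed in 4% paraformaldehyde with DAPI. Five fields per well imaged at 405/488/635 nm (40× objective) with automated detection of parasitized erythrocytes.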
# P. falciparum = experiment: Parasitemia after treatment at late schizont/segmenter stage; format: cell-based, Plasmodium falciparum; conditions: 5× EC50, 24 h; compared to control cultures
# P. falciparum Dd2 [5] = experiment: Stage specificity, YOYO-1 flow cytometry of synchronized cultures; format: cell-based, Plasmodium falciparum; conditions: treated at ring stage (6 hpi), 5× EC50; monitored every 12 h
# Outline: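 Aliquots taken every 12 h over 48 h. Samples fixed in 0.04% glutaraldehyde/PBS, permeabilized with 0.25% Triton X-100, RNase-treated and stained with YOYO-1. Flow cytometry at 488 nm excitation with a 530/30 filter; DNA content plotted against cell count.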
# [6] = Aqueous solubility at pH 7.4, UV-visible absorption based method; format: physicochemical; conditions: aqueous solution at pH 7.4, pH 7.4, aqueous buffer
# [7] = test system: P. berghei ANKA expressing luciferase; experiment: Elimination of existing infection, luciferase IVIS imaging; format: in vivo, Plasmodium berghei in Swiss Webster mice; conditions: 100 mg/kg once daily oral, started 72 h post-infection; Swiss Webster mice
# Outline: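 Swiss Webster mice infected with 10^4 luciferase-expressing P. berghei ANKA on day 0 and grouped at 72 h (n = 5/group). Oral gavage once daily for 5 days: test compound 100 mg/kg, chloroquine 40 mg/kg, or vehicle (2% methylcellulose, 0.5% Tween80). On day 7, D-luciferin 150 mg/kg injected; signal detected and quantified by IVIS.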
# Microsomal stability = format: in vitro ADME; conditions: mouse, liver microsomes
# P. berghei ANKA = experiment: Peters' four-day test, murine malaria model; format: in vivo, Plasmodium berghei in balb/c mice; conditions: 100 mg/kg twice daily oral
# P. falciparum Dd2 [8] = experiment: Stage specificity, Giemsa-stained thin smears of synchronized cultures; format: cell-based, Plasmodium falciparum
# [9] = HepG2, 48 h, read-out: HepG2 EC50
compound,measurement,setting,value
Oc1cccc2cccnc12 [8-Hydroxyquinoline],%Inhibition of β-hematin formation,β-hematin formation,6 ± 0.42%
COc1ccc2nc(/C=C/c3ccccc3)cc(NCCCN3CCOCC3)c2c1 [Compound 13],EC50,[1]; read-out: 3D7 EC50,373 ± 30 nM
same,EC50,[2]; read-out: Dd2 EC50,303 ± 40 nM
same,EC50,[3]; [9],18000 ± 40 nM
COc1ccc2nc(/C=C/c3ccc(F)cc3)cc(NCCCN(C)C)c2c1 [Compound 9],EC50,[1]; read-out: 3D7 EC50,299 ± 40 nM
same,EC50,[2]; read-out: Dd2 EC50,137 ± 50 nM
same,EC50,[3]; [9],12600 ± 10 nM
COC(=O)c1ccc(/C=C/c2cc(NCCCN(C)C)c3cc(OC)ccc3n2)cc1 [Compound 11],EC50,[1]; read-out: 3D7 EC50,294 ± 60 nM
same,EC50,[2]; read-out: Dd2 EC50,138 ± 60 nM
same,EC50,[3]; [9],14900 ± 30 nM
COC(=O)c1ccc(/C=C/c2cc(NCCCN3CCOCC3)c3cc(OC)ccc3n2)cc1 [Compound 16],EC50,[1]; read-out: 3D7 EC50,322 ± 40 nM
same,EC50,[2]; read-out: Dd2 EC50,471 ± 80 nM
same,EC50,[3]; [9],12800 ± 20 nM
CC(=O)N[C@@H]1[C@@H](O)[C@H](O)[C@@H](CO)O[C@H]1O [N-acetylglucosamine],parasite phenotype in sample micrographs,[4],accumulation of extracellular merozoites
same,effect on merozoite egress and invasion,[4],blocks invasion
"C[C@@H]1CC[C@H]2[C@@H](C)C(=O)O[C@@H]3O[C@@]4(C)CC[C@@H]1[C@]32OO4 [artemisinin, reference compound]",effect on merozoite egress and invasion,[4],no effect on invasion
same,culture parasitemia after exposure at 42 hpi,P. falciparum,does not cause similar marked reduction
same,intraerythrocytic maturation by flow cytometry,P. falciparum Dd2 [5],maturation is blocked
COc1ccc2nc(/C=C/c3ccc(C(F)(F)F)cc3)cc(NCCCN3CCOCC3)c2c1 [Compound 15],EC50,[1]; read-out: 3D7 EC50,599 ± 30 nM
same,EC50,[2]; read-out: Dd2 EC50,735 ± 60 nM
same,EC50,[3]; [9],> 20000 nM
COc1ccc2nc(/C=C/c3ccc([N+](=O)[O-])cc3)cc(NCCCN3CCOCC3)c2c1 [Compound 17],EC50,[1]; read-out: 3D7 EC50,193 ± 50 nM
same,EC50,[2]; read-out: Dd2 EC50,123 ± 50 nM
same,EC50,[3]; [9],15700 ± 70 nM
"CC(C)C[C@H](NC(=O)[C@H]1O[C@@H]1C(=O)O)C(=O)NCCCCN=C(N)N (relative stereo) [Compound E-64, L-trans-epoxysuccinyl-leucylamido-(4-guanidino)butane]",effect on merozoite egress and invasion,[4],completely blocks egress
"CCN(CC)CCCC(C)Nc1cc(/C=C/c2ccc([N+](=O)[O-])cc2)nc2ccc(OC)cc12 (stereo not shown) [UCF 501, 4-Nitro styrylquinoline (NSQ)]",solubility,[6],290 µg/mL
same,"luciferase expressing parasite burden, delayed treatment",[7],almost cleared
same,EC50,[1]; read-out: EC50 3D7,119 ± 3 nM
same,parasite phenotype in sample micrographs,[4],accumulation of extracellular merozoites
same,effect on merozoite egress and invasion,[4],blocks invasion
same,culture parasitemia after exposure at 42 hpi,P. falciparum,significant reduction
same,EC50,[2]; read-out: EC50 Dd2,67 ± 8 nM
same,intraerythrocytic maturation by flow cytometry,P. falciparum Dd2 [5],maturation is blocked
same,selectivity,[3]; HepG2 EC50 versus Dd2 EC50,192
same,EC50,"[3]; HepG2, 48 h, read-out: EC50 HepG2",12920 ± 70 nM
same,EC50,"[3]; HepG2, read-out: EC50 in HepG2 cells",12900 nM
same,remaining at 1 h,Microsomal stability,47.8%
same,half-life,"Microsomal stability; Microsomal stability t1/2, mouse liver microsomes",56.2 min
same,mice cured of malaria infection,"P. berghei ANKA; 4 days, Balb/c mice, no infection up to day 30",4/5
same,"parasitemia in the one animal not cured, day 22",P. berghei ANKA; day 22,0.2%
same,"parasitemia in the one animal not cured, day 27","P. berghei ANKA; day 27, euthanized",40%
same,"inhibition of β-hematin formation, in words",β-hematin formation,totally inactive
same,%Inhibition of β-hematin formation,β-hematin formation,0 ± 0.07%
same,ring-infected erythrocytes after exposure at 42 hpi,"P. falciparum Dd2 [8]; 5× EC50, compared to untreated controls",scarcely seen
same,blocking merozoite egress,"P. falciparum Dd2 [8]; 5× EC50, treated at 42 hpi",inactive
same,time to phenotypically observable developmental changes,"P. falciparum Dd2 [8]; after treatment, all stages of the intraerythrocytic lifecycle",≤ 12 h
COc1ccc2nc(/C=C/c3ccccc3)cc(NCCCN(C)C)c2c1 [Compound 8],EC50,[1]; read-out: 3D7 EC50,302 ± 10 nM
same,EC50,[2]; read-out: Dd2 EC50,323 ± 40 nM
same,EC50,[3]; [9],19900 ± 40 nM
"CCN(CC)CCCC(C)Nc1ccnc2cc(Cl)ccc12 (stereo not shown) [Chloroquine, reference compound]",EC50,[1]; read-out: 3D7 EC50,11 ± 2 nM
same,EC50 fold higher in Dd2 compared to 3D7,[2]; Dd2 versus 3D7,15 fold
same,EC50,[2]; read-out: Dd2 EC50,172 nM
same,EC50,[3]; [9],> 20000 nM
same,"inhibition of β-hematin formation, in words",β-hematin formation,complete inhibition
same,%Inhibition of β-hematin formation,β-hematin formation,100 ± 1.78%
COc1ccc2nc(/C=C/c3ccc([N+](=O)[O-])cc3)cc(NCCCN(C)C)c2c1 [Compound 12],EC50,[1]; read-out: 3D7 EC50,197 ± 20 nM
same,EC50,[2]; read-out: Dd2 EC50,57 ± 30 nM
same,EC50,[3]; [9],15300 ± 50 nM
COc1ccc2nc(/C=C/c3ccc(C(F)(F)F)cc3)cc(NCCCN(C)C)c2c1 [Compound 10],EC50,[1]; read-out: 3D7 EC50,605 ± 40 nM
same,EC50,[2]; read-out: Dd2 EC50,726 ± 40 nM
same,EC50,[3]; [9],> 20000 nM
COc1ccc2nc(/C=C/c3ccc(F)cc3)cc(NCCCN3CCOCC3)c2c1 [Compound 14],EC50,[1]; read-out: 3D7 EC50,310 ± 20 nM
same,EC50,[2]; read-out: Dd2 EC50,208 ± 40 nM
same,EC50,[3]; [9],13600 ± 50 nM
